These results are taken from ChEMBL document CHEMBL4699653, “Hydroxamate-Based Selective Macrophage Elastase (MMP-12) Inhibitors and Radiotracers for Molecular Imaging” (J Med Chem, 2020).

The source made the active and inactive calls. No cut-off for these calls is given here. Some results are limits rather than exact numbers.

One assay concerns the target Collagenase 3 (Homo sapiens, UniProt P45452). Briefly: Inhibition of human recombinant MMP13 using Mca-Lys-Pro-Leu-Gly-Leu-Dpa-Ala-Arg-NH2 substrate by spectrophotometry. The procedure, abridged: (§1)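 Fluorogenic cleavage kinetics with 0.2–0.5 nM recombinant human MMP in 50 mM Tris/HCl pH 6.8 with 10 mM CaCl2 at 25 °C. […] Fluorescence is monitored. Ki is derived by the Horovitz–Levitski method, as the mean ± SD of three experiments.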

Assay [1] addresses Macrophage metalloelastase (Mus musculus) (UniProt P34960). In words: Inhibition of mouse recombinant MMP12 using Mca-Lys-Pro-Leu-Gly-Leu-Dpa-Ala-Arg-NH2 substrate by spectrophotometry.
Assay [2] addresses Matrix metalloproteinase-9 (Homo sapiens, UniProt P14780). Briefly: Inhibition of human recombinant MMP9 using Mca-Lys-Pro-Leu-Gly-Leu-Dpa-Ala-Arg-NH2 substrate by spectrophotometry. In outline: as §1
The target in assay [3] is Macrophage metalloelastase (Homo sapiens, UniProt P39900). Briefly: Inhibition of human recombinant MMP12 using Mca-Lys-Pro-Leu-Gly-Leu-Dpa-Ala-Arg-NH2 substrate by spectrophotometry. In outline:
as §1

The target of the next assay is T1, Matrilysin (Homo sapiens, UniProt P09237).
T1 sequence (P09237 whole entry): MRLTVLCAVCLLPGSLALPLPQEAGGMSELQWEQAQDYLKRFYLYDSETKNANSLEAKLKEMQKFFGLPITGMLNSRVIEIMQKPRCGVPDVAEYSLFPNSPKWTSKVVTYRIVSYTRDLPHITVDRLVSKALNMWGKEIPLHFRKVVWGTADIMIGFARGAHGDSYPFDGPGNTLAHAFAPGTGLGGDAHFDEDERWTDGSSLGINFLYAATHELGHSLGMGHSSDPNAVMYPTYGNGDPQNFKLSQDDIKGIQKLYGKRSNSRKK
Briefly: Inhibition of human recombinant MMP7 using Mca-Lys-Pro-Leu-Gly-Leu-Dpa-Ala-Arg-NH2 substrate by spectrophotometry. In outline:
as §1

The target in assay [4] is 72 kDa type IV collagenase (Homo sapiens, UniProt P08253). Briefly: Inhibition of human recombinant MMP2 using Mca-Lys-Pro-Leu-Gly-Leu-Dpa-Ala-Arg-NH2 substrate by spectrophotometry. The procedure, abridged:
as §1

For assay [5], the species on record is Homo sapiens. In words: Selectivity index, ratio of Ki for inhibition of human recombinant MMP7 for Ki for inhibition of human recombinant MMP12.
The species named for assay [6] is Homo sapiens. Briefly: Selectivity index, ratio of Ki for inhibition of human recombinant MMP13 for Ki for inhibition of human recombinant MMP12.
Assay [7] is filed under the species Homo sapiens. Briefly: Selectivity index, ratio of Ki for inhibition of human recombinant MMP9 for Ki for inhibition of human recombinant MMP12.

Chain of Matrix metalloproteinase-9 (P14780 whole entry): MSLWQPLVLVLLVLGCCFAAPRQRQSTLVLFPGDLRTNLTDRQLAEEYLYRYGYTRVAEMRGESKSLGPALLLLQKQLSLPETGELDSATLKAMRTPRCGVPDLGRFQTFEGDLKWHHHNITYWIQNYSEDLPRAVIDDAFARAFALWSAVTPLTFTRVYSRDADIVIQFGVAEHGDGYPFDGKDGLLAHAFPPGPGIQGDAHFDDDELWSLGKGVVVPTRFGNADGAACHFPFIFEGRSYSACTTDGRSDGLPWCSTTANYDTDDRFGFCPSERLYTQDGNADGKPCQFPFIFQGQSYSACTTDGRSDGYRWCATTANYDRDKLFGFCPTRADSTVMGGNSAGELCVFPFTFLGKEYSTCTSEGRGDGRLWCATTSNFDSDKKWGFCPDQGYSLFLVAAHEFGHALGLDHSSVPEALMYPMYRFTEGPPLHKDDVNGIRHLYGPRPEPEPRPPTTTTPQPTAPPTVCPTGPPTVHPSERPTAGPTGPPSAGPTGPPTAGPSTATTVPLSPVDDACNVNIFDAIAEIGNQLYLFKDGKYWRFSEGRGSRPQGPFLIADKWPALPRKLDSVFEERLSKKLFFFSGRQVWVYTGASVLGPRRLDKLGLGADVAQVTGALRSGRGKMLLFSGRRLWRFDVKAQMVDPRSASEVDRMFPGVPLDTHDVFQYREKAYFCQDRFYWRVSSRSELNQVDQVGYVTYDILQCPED
Chain of Macrophage metalloelastase (Mus musculus) (P34960 110-473 limits assumed): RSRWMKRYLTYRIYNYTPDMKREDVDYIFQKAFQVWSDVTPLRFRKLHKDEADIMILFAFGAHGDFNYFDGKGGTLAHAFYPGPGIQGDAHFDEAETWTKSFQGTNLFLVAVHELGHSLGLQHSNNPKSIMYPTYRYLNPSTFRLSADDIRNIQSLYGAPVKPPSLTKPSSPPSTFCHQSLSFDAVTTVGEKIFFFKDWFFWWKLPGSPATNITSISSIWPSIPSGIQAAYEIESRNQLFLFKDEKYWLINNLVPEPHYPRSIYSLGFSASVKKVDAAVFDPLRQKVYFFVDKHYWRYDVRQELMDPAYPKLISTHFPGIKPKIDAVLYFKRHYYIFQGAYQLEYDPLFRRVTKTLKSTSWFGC
Chain of 72 kDa type IV collagenase (P08253 whole entry): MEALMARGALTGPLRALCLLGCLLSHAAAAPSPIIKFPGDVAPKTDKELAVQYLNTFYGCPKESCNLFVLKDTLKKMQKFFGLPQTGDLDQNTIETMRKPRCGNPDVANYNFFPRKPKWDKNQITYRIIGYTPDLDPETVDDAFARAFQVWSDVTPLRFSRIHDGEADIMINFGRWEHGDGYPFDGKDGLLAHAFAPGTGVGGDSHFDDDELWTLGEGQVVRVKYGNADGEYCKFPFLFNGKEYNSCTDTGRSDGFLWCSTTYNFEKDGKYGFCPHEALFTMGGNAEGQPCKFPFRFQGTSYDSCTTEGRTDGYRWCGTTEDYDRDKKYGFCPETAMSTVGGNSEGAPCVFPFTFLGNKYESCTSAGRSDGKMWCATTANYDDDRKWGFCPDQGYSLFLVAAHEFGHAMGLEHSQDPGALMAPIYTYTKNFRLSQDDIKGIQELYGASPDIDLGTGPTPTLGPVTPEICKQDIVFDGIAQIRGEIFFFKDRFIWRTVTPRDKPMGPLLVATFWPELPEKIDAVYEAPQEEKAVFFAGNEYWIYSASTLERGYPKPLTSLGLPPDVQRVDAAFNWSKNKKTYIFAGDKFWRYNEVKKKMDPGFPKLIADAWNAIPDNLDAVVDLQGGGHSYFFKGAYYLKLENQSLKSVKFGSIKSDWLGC
Chain of Macrophage metalloelastase (P39900 whole entry): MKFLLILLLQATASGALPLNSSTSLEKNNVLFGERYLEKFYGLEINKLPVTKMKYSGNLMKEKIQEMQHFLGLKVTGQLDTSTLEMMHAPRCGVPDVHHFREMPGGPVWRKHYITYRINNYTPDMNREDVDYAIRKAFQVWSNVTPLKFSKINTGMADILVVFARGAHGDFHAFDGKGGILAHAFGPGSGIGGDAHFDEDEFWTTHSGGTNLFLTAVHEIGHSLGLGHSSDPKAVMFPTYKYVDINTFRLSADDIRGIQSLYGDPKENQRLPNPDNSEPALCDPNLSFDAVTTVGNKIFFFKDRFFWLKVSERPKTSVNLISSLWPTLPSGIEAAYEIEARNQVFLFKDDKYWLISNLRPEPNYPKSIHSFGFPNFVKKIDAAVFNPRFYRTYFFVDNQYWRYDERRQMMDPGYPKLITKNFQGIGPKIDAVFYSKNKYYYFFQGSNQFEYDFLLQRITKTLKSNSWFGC

Usually Ki stands for a dissociation constant, usually derived from enzyme kinetics or from competition with a known ligand. Regarding `CC(C)C[C@H](CC(=O)NO)C(=O)N[C@@H](Cc1ccccc1)C(=O)N[C@@H](CCC(=O)O)C(=O)NCCNC(=O)c1ccc(NN)nc1`, the Ki on Collagenase 3 was determined as 78 nM; in assay [2], 1300 nM; in assay [3], 7.5 nM; at Matrilysin, 615 nM; in assay [4] it was 222 nM. For the same compound, the “inhibition (qualitative)” value in [1] is “Active”.
Regarding `CC(C)C[C@H]1C(=O)N[C@H](C(=O)O)Cc2ccc(cc2)OCCC[C@@H]1C(=O)NO`, the Ki at Collagenase 3 amounted to 31 nM; in assay [2], 1100 nM; in [3], 1.1 nM; on Matrilysin, 39 nM; in assay [4] it was 300 nM. Moreover, in [1], the “inhibition (qualitative)” value is “Active”.
On to `CC(C)C[C@H]1C(=O)N[C@H](C(=O)N[C@@H](CCC(=O)O)C(=O)O)Cc2ccc(cc2)OCCC[C@@H]1C(=O)NO`, for which the Ratio Ki is 12 in the assay listed under Homo sapiens [5] and 74 in the assay filed under Homo sapiens [6]. The Ki at Collagenase 3 came to 89 nM; in [2] it was 2110 nM; in assay [3] it was 1.2 nM; on Matrilysin, 14.6 nM; in [4], 396 nM. For the same compound, the “inhibition (qualitative)” value in assay [1] was “Active”.
As for `CNC(=O)[C@H](CCCNC(=N)N)NC(=O)[C@@H]1Cc2ccc(cc2)OCCC[C@H](C(=O)NO)[C@@H](CC(C)C)C(=O)N1`, the “inhibition (qualitative)” value in [1] is “Active”.
As to `CC(C)C[C@H](CC(=O)NO)C(=O)N[C@@H](Cc1ccccc1)C(=O)O`, the Ki at Collagenase 3 stood at 81 nM; in [2], 125 nM; in [3], 11.8 nM; on Matrilysin, 323 nM; in [4] it was 164 nM. Further, the “inhibition (qualitative)” value in assay [1] is “Active”.
On to `CC(C)C[C@H](CC(=O)NO)C(=O)N[C@@H](Cc1ccc(OCCNC(=O)c2ccc(NN)nc2)cc1)C(=O)O`, for which the inhibitory constant (Ki) was above 5000 nM on Collagenase 3; 155 nM in [2]; 8.9 nM in [3]; above 5000 nM on Matrilysin; above 5000 nM in assay [4]. Also, the “inhibition (qualitative)” value in assay [1] is “Active”. Besides, the Ratio Ki in the assay listed under Homo sapiens [7] was 17.
